Results from the EternaBench riboswitch data.

Test system: MS2 coat protein
Assay: apparent Kd, MS2 coat protein; higher = weaker binding; RNA-MaP array; FMN 200 µM where present
Summary of the method: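 Binding was read on Illumina sequencing-chip clusters where stalled E. coli RNA polymerase had transcribed each design. A titration of SNAP-549-labelled MS2 coat protein began at 0.7 or 1.5 nM and doubled to 3 µM, once without ligand and once with constant ligand, in 100 mM Tris-HCl pH 7.5, 80 mM KCl, 4 mM MgCl2, BSA, DTT, yeast tRNA and Tween-20. The apparent Kd is the median of filtered per-cluster binding-curve fits, based on green signal normalised to red-channel RNA signal and control-cluster median Fmax.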

[1] = designed as: ON switch for flavin mononucleotide, no ligand
[2] = ligand present: flavin mononucleotide, designed as: ON switch for flavin mononucleotide
[3] = designed as: OFF switch for flavin mononucleotide, no ligand
[4] = ligand present: flavin mononucleotide, designed as: OFF switch for flavin mononucleotide

Sequence	apparent Kd [1]	apparent Kd [2]	apparent Kd [3]	apparent Kd [4]
AUUUUACAUGAGGAUCACCCAUGUUUUGGUGGGUCAGGAUAUAGAUCGGAUGAGUUCUGGCUAGAAGGGACAUAUA	75.9 nM	66.4 nM	–	–
AGAUGACAUGUAGGAUAUCGAGGCCUGAGGCCUCGAGAAGGACAUGAGGAUCACCCAUGUUUGCCGAGCAUGGAAUCCCGCACU	–	–	29.1 nM	205 nM
AUCGCUCAGCAGAAGGGACUGACAUGAGGAUCACCCAUGUCUUUUAUGGUCAGGAUAUGUUGCCGAACCACGAAAAGUGGGUGC	25.7 nM	9.27 nM	–	–
GGGCUGUCAGGAUAUGGGCCCGGGUUUGAAAGGGCCCGGGCCCAGAAGGGACAUGAGGAUCACCCAUGUGGCCC	–	–	36.3 nM	36.4 nM
GUGUACGGAGGAUAUAUGUGGGCAGGCUGACCUGCAGCUUCACAUGAGGAUCACCCAUGUAGAAGGCUGUACAC	–	–	22.7 nM	114 nM
GGAUAGGACAGAGGAUAUACGUGCUAGAGAUACUAGCAAAAUGUCCUCACAUGAGGAUCACCCAUGUAGAAGGCUGUCCUAUCG	–	–	7.96 nM	156 nM
UGACGGAGCAGAGGAUAUUACAUGAGGAUCACCCAUGUAUGAACCAAUAGCUGGAAACAGCAAUGUAAGAAGGCUGCUCCGACA	–	–	11.6 nM	147 nM
GUUAGACAUGAGGAUCACCCAUGUGAGGAUAUGAUGCGAAUAAAGAAUGAAGUAAGCAUCAGAAGGCACAUAUG	–	–	267 nM	381 nM
CCACGUCAGAUUAACAUGAGGAUCACCCAUGUCUUUUGACAUGAGGAUAUGGAUCCUAAUUGGAUCCAGAAGGCAUGGACGUGG	963 nM	96.9 nM	–	–
UGGUACUAGGGAGGAUAUGGGAAGAUACAUGAGGAUCACCCAUGUUUAAGAAUGCCGAGAAGCAACUAGAAGGCCCUAGUACCU	332 nM	19.5 nM	–	–
CCCUCACCAGUCAGGAUAUCUUGUGCGAAAAUGCUAGAGAAGGGACAUGAGGAUCACCCAUGUGCCUGCAAGGA	–	–	17.1 nM	17.9 nM
CAUAACUUUUCUCAUGUAAACAUGAGGAUCACCCAUGUAAUGAGAAGGAGGAGGCAGAGAGAAUCCUAGGAUAUCAGAAUUGUU	–	–	6.77 nM	6.43 nM
CAGUACUGAGGAUAUACAUGAGGAUCACCCAUGUGUUCCAGCUAGGAAACUAGGAAAAGUAGAAGGCAGUACUG	–	–	22.1 nM	261 nM
UUUUAGAGAGGAUAUACAUUUUUUUAUUUAUUUAUAAUAUUACAUGAGGAUCACCCAUGUAGAAGGCUCAUUUU	–	–	28.8 nM	22 nM
CAGUACUGUCGAGAGGAUAUGCGGUGAUGGACAUGAGGAUCACCCAUGUUAGCGACAGCAUCACGGCAGAAGGCUCUACUGCUGC	47.9 nM	17.2 nM	–	–
ACGCGAUGGGAGAAGGUACUUUAAAAUAUUUCCACAUGAGGAUCACCCAUGUAAGGAUAUCCCAUCGUUAAAUAUUAUACAGCA	–	–	7.07 nM	5.91 nM
GUAACUCAUGUAGGAUAUGCAUGGCGAAGCUACGCAGAAGGACAUGAGGAUCACCCAUGUUCUAGCGUCUGGAUACAGAUGCAA	–	–	85.7 nM	327 nM
GCCAUCAUAUGAGGAUAUGACACCGAAACGGUGUCAGAAGGCAUGUCGAUAGACAUGAGGAUCACCCAUGUAUAAAUGAUGGCA	780 nM	118 nM	–	–
CGCACUGAUAGAGGAUAUGUUUAACAUGAGGAUCACCCAUGUGUACAAGAAUCAAUAUUUAUCAAACAGAAGGCUAUUAGUGCG	–	–	5.06 nM	4.08 nM
UAGAAACAUGAGGAUCACCCAUGUGGGUUAAACACAGGAUAUCACGCCAAAAGAAAAGCGUGAGAAGGGUGACCGA	86.4 nM	717 nM	–	–
CAAUUUAUAUCAGGAUAUACAAUACAAUGAUUAGUAGAAGGGAUUAAUACAUGAGGAUCACCCAUGUCAUGUGUCAUAAUAACC	–	–	24.2 nM	19.1 nM
AUUAAUUAAUUAAUACAUGAGGAUCACCCAUGUAAUAAGAUCUAGGAUAUCAGCUCGAAUAGAGCUGAGAAGGAGAUCACAUGU	43.4 nM	35.3 nM	–	–
UCGCUGCGAGGAUAUACAUGAGGAUCACCCAUGUACGGGUCCGGGUCUUCGUCUAUUGGUAGAAGGCGCAGUGA	–	–	54.2 nM	277 nM
AUUUUGUCAGGAUAUGAGUAGUAGGACGAAAGUGCUACUACUUAGAAGGGACAUGAGGAUCACCCAUGUCUUCC	–	–	13.9 nM	16.8 nM
GCCUCAGAAUUAAUUGUGAGAAGCAGAAGGCUAUAUCUCAUGUUAAACAUGAGGAUCACCCAUGUAGAGGAUAUGCUAUUACAG	–	–	58.9 nM	282 nM
AGUGUGUGGCAGGAUAUUCCGGUCGUGGGUCGGGAAGAAGGGUCUACAUGAGGAUCACCCAUGUGAGCGGUUGA	–	–	210 nM	241 nM
